The values below come from ChEMBL document CHEMBL1145396, “High-throughput synthesis and screening of cyclic peptide antibiotics” (J Med Chem, 2007).

The test system of series [1] is Bacillus subtilis. Kind of series: Antimicrobial activity against Bacillus subtilis. It counts as functional. The essentials: (§1)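 Microtiter broth assay. Peptide stock in 30% DMSO/water, neutralized with sodium phosphate pH 7.0, added to a 1000-fold diluted overnight bacterial culture (1:5 into final volume). Incubated 7 h at 37 °C. Growth scored visually.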
Series [2] can be described thus: Ratio of MHC for human RBC to MIC for Bacillus subtilis. Type of series: functional.
Series [3] can be described thus: Toxicity assessed as hemolytic activity in human RBC. It counts as cell-based. Conditions: erythrocyte. The essentials:
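Peptide stocks were serially diluted 2-fold in water, then mixed with fresh human erythrocytes diluted 100-fold in PBS pH 7.4. Incubated overnight at room temperature and inspected visually for lysis. MHC was taken as the lowest concentration lysing half of the cells.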

The test system of series [4] is Escherichia coli. Kind of series: Antimicrobial activity against Escherichia coli. It counts as functional. Summed up:
as §1

Series [5] concerns Staphylococcus epidermidis. Kind of series: Antimicrobial activity against Staphylococcus epidermidis. Type of series: functional. Summed up:
as §1

For series [6], the system named is Enterococcus faecalis. The series is described as follows: Antimicrobial activity against Enterococcus faecalis. It counts as functional. The essentials: as §1
For series [7], the system named is Escherichia coli. Kind of series: Antimicrobial activity against Escherichia coli at 32 ug/mL. It counts as functional, organism-based.
Series [8] concerns Bacillus subtilis. Kind of series: Antimicrobial activity against Bacillus subtilis at 32 ug/mL. Type of series: functional.
Series [9] concerns Staphylococcus epidermidis. The series is described as follows: Antimicrobial activity against Staphylococcus epidermidis at 32 ug/mL. Type of series: functional, organism-based.
In series [10] the test system is Enterococcus faecalis. Kind of series: Antimicrobial activity against Enterococcus faecalis at 32 ug/mL. It counts as functional, organism-based.

Molecules are shown by their SMILES. ≈ marks a conversion by molar mass, not a printed value. Calls of active or inactive are those of the source. The rule behind the calls is not given here. Square brackets hold non-standard residues; d marks the D form. Peptide text beside a SMILES is read from it. Orn = NCCC[C@H](N)C(=O)O

What is called MIC is the lowest concentration that inhibits growth of the organism.

As for `CCCNC(=O)C[C@H]1NC(=O)[C@@H](CCCCN)NC(=O)[C@H](Cc2ccccc2)NC(=O)[C@@H]2CCCN2C(=O)[C@@H](Cc2ccccc2)NC(=O)[C@@H]2CCCN2C(=O)[C@H](CCCN)NC(=O)[C@H](C(C)C)NC(=O)[C@H](Cc2ccc(O)cc2)NC(=O)[C@H](Cc2ccc(F)cc2)NC1=O`, the MIC is 4 µg/mL (≈ 3.04 µM) in series [1], 32 µg/mL (≈ 24.3 µM) in [4], 32 µg/mL (≈ 24.3 µM) in series [5] and 8 µg/mL (≈ 6.09 µM) in series [6]. Also, in series [2], the Ratio turned out to be 32. In addition, in [3], the Activity was 128 µg/mL.
As to `CCCNC(=O)C[C@H]1NC(=O)[C@@H](CCCNC(=N)N)NC(=O)[C@H](Cc2ccccc2)NC(=O)[C@@H]2CCCN2C(=O)[C@@H](Cc2ccccc2)NC(=O)[C@H](Cc2ccc(F)cc2)NC(=O)[C@H](CCCN)NC(=O)[C@H](C(C)C)NC(=O)[C@H](Cc2ccc(O)cc2)NC(=O)CNC1=O`, the Ratio in series [2] was 8.
Consider `CCCNC(=O)C[C@@H]1NC(=O)[C@@H](CCCNC(=N)N)NC(=O)[C@H](Cc2ccccc2)NC(=O)[C@@H]2CCCN2C(=O)[C@@H](Cc2ccccc2)NC(=O)[C@H](Cc2ccc(F)cc2)NC(=O)[C@H](CCCN)NC(=O)[C@H](C(C)C)NC(=O)[C@H](Cc2ccc(O)cc2)NC(=O)[C@H](CCCNC(=N)N)NC1=O`, for which the MIC in series [1] is 1 µg/mL (≈ 0.713 µM); in series [4] it was 8 µg/mL (≈ 5.71 µM); in [5], 4 µg/mL (≈ 2.85 µM); in [6] it was 8 µg/mL (≈ 5.71 µM). Also, the Ratio in series [2] was found to be 4. For the same compound, the Activity in series [3] came out at 8 µg/mL.
As for `CCCNC(=O)C[C@@H]1NC(=O)[C@@H](Cc2ccccc2)NC(=O)[C@H](Cc2ccccc2)NC(=O)[C@@H]2CCCN2C(=O)[C@@H](Cc2ccccc2)NC(=O)CNC(=O)[C@H](CCCN)NC(=O)[C@H](C(C)C)NC(=O)[C@H](Cc2ccc(O)cc2)NC(=O)[C@H](CCCCN)NC1=O`, the outcome in series [7] was inactive. Also, the minimal inhibitory concentration (MIC) was 8 µg/mL (≈ 6.37 µM) in [1], 16 µg/mL (≈ 12.7 µM) in series [5] and 32 µg/mL (≈ 25.5 µM) in series [6]. The Ratio in series [2] came out at 8. In series [3], the Activity came to 64 µg/mL.
Take `CCCNC(=O)C[C@@H]1NC(=O)[C@@H](CCCNC(=N)N)NC(=O)[C@H](Cc2ccccc2)NC(=O)[C@@H]2CCCN2C(=O)[C@@H](Cc2ccccc2)NC(=O)[C@H](Cc2ccc(F)cc2)NC(=O)[C@H](CCCN)NC(=O)[C@H](C(C)C)NC(=O)[C@H](Cc2ccc(O)cc2)NC(=O)CNC1=O` [listing 1 of 2 here]: the MIC in series [1] was 1 µg/mL (≈ 0.768 µM); in series [4], 4 µg/mL (≈ 3.07 µM); in series [5] it was 1 µg/mL (≈ 0.768 µM); in [6] it was 2 µg/mL (≈ 1.54 µM).
In the case of `CCCNC(=O)C[C@H]1NC(=O)[C@@H](CCCCN)NC(=O)[C@H](Cc2ccccc2)NC(=O)[C@@H]2CCCN2C(=O)[C@@H](Cc2ccccc2)NC(=O)[C@H](Cc2ccc(O)cc2)NC(=O)[C@H](CCCN)NC(=O)[C@H](C(C)C)NC(=O)[C@H](Cc2ccc(O)cc2)NC(=O)[C@H](CCCCN)NC1=O`, the MIC came to 2 µg/mL (≈ 1.49 µM) in [1], 16 µg/mL (≈ 11.9 µM) in series [4], 4 µg/mL (≈ 2.98 µM) in series [5] and 16 µg/mL (≈ 11.9 µM) in [6]. Besides, in series [2], the Ratio stood at 32. For the same compound, the Activity in series [3] stood at 64 µg/mL.
For the compound `CC(C)C[C@@H]1NC(=O)[C@H](CCCN)NC(=O)[C@H](C(C)C)NC(=O)[C@H](Cc2ccc(O)cc2)NC(=O)[C@H](CCC(N)=O)NC(=O)[C@H](CC(N)=O)NC(=O)[C@@H](Cc2ccccc2)NC(=O)[C@H](Cc2ccccc2)NC(=O)[C@@H]2CCCN2C(=O)[C@@H](Cc2ccccc2)NC1=O` [TYROCIDINE A] (cyclo(F[dF]NQYV[Orn]L[dF]P)), the MIC in series [1] worked out at 1 µg/mL (≈ 0.787 µM); in [4], 8 µg/mL (≈ 6.3 µM); in series [5], 1 µg/mL (≈ 0.787 µM); in series [6], 1 µg/mL (≈ 0.787 µM). In addition, in series [2], the Ratio was found to be 2. The Activity in [3] amounted to 2 µg/mL.
`CCCNC(=O)C[C@H]1NC(=O)[C@@H](CCCNC(=N)N)NC(=O)[C@H](Cc2ccccc2)NC(=O)[C@@H]2CCCN2C(=O)[C@@H](Cc2ccccc2)NC(=O)[C@@H]2CCCN2C(=O)[C@H](CCCN)NC(=O)[C@H](C(C)C)NC(=O)[C@H](Cc2ccc(O)cc2)NC(=O)[C@@H](C)NC1=O`: the outcome in series [7], in series [9] and in series [10] was inactive. Further, in series [2], the Ratio worked out at 1024. The Activity in series [3] was found to be 514 µg/mL. This compound came in with an MIC in [8] of 0.5 µg/mL (≈ 0.4 µM).
As to `CCCNC(=O)C[C@@H]1NC(=O)[C@@H](CCCNC(=N)N)NC(=O)[C@H](Cc2ccccc2)NC(=O)[C@@H]2CCCN2C(=O)[C@@H](Cc2ccccc2)NC(=O)[C@@H](CC(N)=O)NC(=O)[C@H](CCCN)NC(=O)[C@H](C(C)C)NC(=O)[C@H](Cc2ccc(O)cc2)NC(=O)[C@@H](CC(C)C)NC1=O`, the minimal inhibitory concentration (MIC) in series [1] came to 8 µg/mL (≈ 6.12 µM); in series [4], 32 µg/mL (≈ 24.5 µM).
As for `CCCNC(=O)C[C@@H]1NC(=O)[C@@H](CCCNC(=N)N)NC(=O)[C@H](Cc2ccccc2)NC(=O)[C@@H]2CCCN2C(=O)[C@@H](Cc2ccccc2)NC(=O)[C@H](Cc2ccc(F)cc2)NC(=O)[C@H](CCCN)NC(=O)[C@H](C(C)C)NC(=O)[C@H](Cc2ccc(O)cc2)NC(=O)[C@H](CO)NC1=O`, the MIC in series [1] was 2 µg/mL (≈ 1.5 µM); in [4], 16 µg/mL (≈ 12 µM); in series [5] it was 2 µg/mL (≈ 1.5 µM); in [6] it was 8 µg/mL (≈ 6 µM). Besides, the Ratio in series [2] turned out to be 8. Besides, the Activity in [3] came to 16 µg/mL.
Consider `CCCNC(=O)C[C@@H]1NC(=O)[C@@H](CCCNC(=N)N)NC(=O)[C@H](Cc2ccccc2)NC(=O)[C@@H]2CCCN2C(=O)[C@@H](Cc2ccccc2)NC(=O)[C@@H](CC(C)C)NC(=O)[C@H](CCCN)NC(=O)[C@H](C(C)C)NC(=O)[C@H](Cc2ccc(O)cc2)NC(=O)[C@H](CCCCN)NC1=O`, for which the minimal inhibitory concentration (MIC) turned out to be 8 µg/mL (≈ 6.05 µM) in series [1], 32 µg/mL (≈ 24.2 µM) in series [4], 8 µg/mL (≈ 6.05 µM) in series [5] and 16 µg/mL (≈ 12.1 µM) in series [6]. Also, the Ratio in series [2] was determined as 16. Besides, the Activity in series [3] came out at 128 µg/mL.
As to `CCCNC(=O)C[C@@H]1NC(=O)[C@@H](CCCNC(=N)N)NC(=O)[C@H](Cc2ccccc2)NC(=O)[C@@H]2CCCN2C(=O)[C@@H](Cc2ccccc2)NC(=O)[C@@H]2CCCN2C(=O)[C@H](CCCN)NC(=O)[C@H](C(C)C)NC(=O)[C@H](Cc2ccc(O)cc2)NC(=O)[C@@H](C)NC1=O`, the outcome in series [7], in [8], in series [9] and in [10] was inactive. The minimum inhibitory concentration (MIC) is over 32 µg/mL in series [1] and 32 µg/mL (≈ 25.6 µM) in series [4].
On to `CCCNC(=O)C[C@@H]1NC(=O)[C@@H](CCCNC(=N)N)NC(=O)[C@H](Cc2ccccc2)NC(=O)[C@@H]2CCCN2C(=O)[C@@H](Cc2ccccc2)NC(=O)[C@H](Cc2ccc(F)cc2)NC(=O)[C@H](CCCN)NC(=O)[C@H](C(C)C)NC(=O)[C@H](Cc2ccc(O)cc2)NC(=O)CNC1=O` [listing 2 of 2 here], for which the Activity in series [3] was 16 µg/mL.
`CCCNC(=O)C[C@@H]1NC(=O)[C@@H](CCCCN)NC(=O)[C@H](Cc2ccccc2)NC(=O)[C@@H]2CCCN2C(=O)[C@@H](Cc2ccccc2)NC(=O)[C@@H]2CCCN2C(=O)[C@H](CCCN)NC(=O)[C@H](C(C)C)NC(=O)[C@H](Cc2ccc(O)cc2)NC(=O)[C@H](Cc2ccc(F)cc2)NC1=O`: the result in series [7], in [8], in series [9] and in series [10] was inactive. Moreover, the minimal inhibitory concentration (MIC) was over 32 µg/mL in series [1] and 32 µg/mL (≈ 24.3 µM) in series [4].
In the case of `CCCNC(=O)C[C@@H]1NC(=O)[C@@H](CCCCN)NC(=O)[C@H](Cc2ccccc2)NC(=O)[C@@H]2CCCN2C(=O)[C@@H](Cc2ccccc2)NC(=O)[C@H](Cc2ccc(O)cc2)NC(=O)[C@H](CCCN)NC(=O)[C@H](C(C)C)NC(=O)[C@H](Cc2ccc(O)cc2)NC(=O)[C@H](CCCCN)NC1=O`, the minimal inhibitory concentration (MIC) in [1] was found to be 4 µg/mL (≈ 2.98 µM); in series [4] it was 32 µg/mL (≈ 23.8 µM); in series [5] it was 4 µg/mL (≈ 2.98 µM); in series [6], 16 µg/mL (≈ 11.9 µM). For the same compound, the Ratio in [2] turned out to be 32. Moreover, in series [3], the Activity was 128 µg/mL.
In the case of `CCCNC(=O)C[C@@H]1NC(=O)[C@@H](Cc2ccccc2)NC(=O)[C@H](Cc2ccccc2)NC(=O)[C@@H]2CCCN2C(=O)[C@@H](Cc2ccccc2)NC(=O)CN(C)C(=O)[C@H](CCCN)NC(=O)[C@H](C(C)C)NC(=O)[C@H](Cc2ccc(O)cc2)NC(=O)[C@@H](Cc2ccccc2)NC1=O`, the MIC in [1] and in series [4] was 32 µg/mL (≈ 24.8 µM) each time.
